Type in all cases: functional
Assay [1] relates to Mycoplasmoides pneumoniae. Nature of the assay: Antimicrobial activity against macrolide-resistant Mycoplasma pneumoniae harboring A2063G transition in domain V of 23S rRNA isolated from pediatric patients with community-acquired pneumonia after 10 to 14 days by microdilution method. An outline of the steps: (§1)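 Clinical isolates cultured from PCR-positive pediatric nasopharyngeal samples in PPLO broth; resistance mutation identified by full-length 23S rRNA gene sequencing. Broth microdilution in PPLO broth containing serially diluted antibiotics, inoculum estimated at 10^5 CFU/ml in culture. Incubated aerobically at 37°C for 10 to 14 days until the antibiotic-free control changed colour. MIC was the lowest concentration preventing the colour change. Strain M129 served as control.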

Assay [2] deals with Mycoplasmoides pneumoniae. Nature of the assay: Antimicrobial activity against macrolide-resistant Mycoplasma pneumoniae harboring A2064G transition in domain V of 23S rRNA isolated from pediatric patients with community-acquired pneumonia after 10 to 14 days by microdilution method. An outline of the steps:
as §1

The subject of assay [3] is Mycoplasmoides pneumoniae. The experiment in a line: Antimicrobial activity against macrolide-susceptible Mycoplasma pneumoniae isolated from pediatric patients with community-acquired pneumonia after 10 to 14 days by microdilution method. Summed up:
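Pediatric CAP nasopharyngeal isolates, cultured in PPLO broth from real-time PCR-positive samples; strain M129 as control. Broth microdilution in PPLO broth: inoculum estimated at 10^5 CFU/ml added 1:10 to serially diluted antibiotic. Incubated aerobically at 37°C for 10–14 days, until the antibiotic-free growth control changed colour. MIC taken as lowest concentration preventing colour change; MIC50/MIC90 and range reported.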

In brackets after ≈: the same amount, converted by molar mass. Bounds are passed on as bounds.

Consider `CC[C@H]1OC(=O)[C@H](C)[C@@H](O[C@H]2C[C@@](C)(OC)[C@@H](O)[C@H](C)O2)[C@H](C)[C@@H](O[C@@H]2O[C@H](C)C[C@H](N(C)C)[C@H]2O)[C@](C)(O)C[C@@H](C)CN(C)[C@H](C)[C@@H](O)[C@]1(C)O` [AZITHROMYCIN], for which the results for the MIC50 in assay [1], in assay [2] and in assay [3] were 32 µg/mL (≈ 42.7 µM), 32 µg/mL (≈ 42.7 µM) and 0.00049 µg/mL (≈ 0.000654 µM), respectively. In addition, the MIC90 is 64 µg/mL (≈ 85.4 µM) in assay [1], 64 µg/mL (≈ 85.4 µM) in assay [2] and 0.00098 µg/mL (≈ 0.00131 µM) in assay [3].

For the compound `C[C@H]1COc2c(N3CCN(C)CC3)c(F)cc3c(=O)c(C(=O)O)cn1c23.C[C@H]1COc2c(N3CCN(C)CC3)c(F)cc3c(=O)c(C(=O)O)cn1c23.O` [LEVOFLOXACIN], the MIC50 in assay [1] is 1 µg/mL; in assay [2], 1 µg/mL; in assay [3], 0.5 µg/mL. Moreover, the MIC90 in assay [1], in assay [2] and in assay [3] was 1 µg/mL in each case.

As to `CO[C@@H]1[C@@H](O[C@@H]2O[C@H](C)[C@@H](O[C@H]3C[C@@](C)(O)[C@@H](OC(=O)CC(C)C)[C@H](C)O3)[C@H](N(C)C)[C@H]2O)[C@@H](CC=O)C[C@@H](C)[C@@H](O)/C=C/C=C/C[C@@H](C)OC(=O)C[C@H]1OC(C)=O` [JOSAMYCIN], the results for the MIC50 in assay [1], in assay [2] and in assay [3] were 8 µg/mL (≈ 9.66 µM), 64 µg/mL (≈ 77.3 µM) and 0.0313 µg/mL (≈ 0.0378 µM), respectively. For the same compound, the values for the MIC90 in assay [1], in assay [2] and in assay [3] were 16 µg/mL (≈ 19.3 µM), > 64 µg/mL and 0.0625 µg/mL (≈ 0.0755 µM), respectively.

For `CC[C@H]1OC(=O)[C@H](C)C(=O)[C@H](C)[C@@H](O[C@@H]2O[C@H](C)C[C@H](N(C)C)[C@H]2O)[C@](C)(OC)C[C@@H](C)C(=O)[C@H](C)[C@H]2N(CCCCn3cnc(-c4cccnc4)c3)C(=O)O[C@]12C` [TELITHROMYCIN], the results for the MIC50 in assay [1], in assay [2] and in assay [3] were 32 µg/mL (≈ 39.4 µM), 4 µg/mL (≈ 4.93 µM) and 0.00098 µg/mL (≈ 0.00121 µM), respectively. For the same compound, the MIC90 in assay [1] worked out at 64 µg/mL (≈ 78.8 µM); in assay [2], 16 µg/mL (≈ 19.7 µM); in assay [3], 0.00195 µg/mL (≈ 0.0024 µM).

In the case of `CC[C@H]1OC(=O)[C@H](C)[C@@H](O[C@H]2C[C@@](C)(OC)[C@@H](O)[C@H](C)O2)[C@H](C)[C@@H](O[C@@H]2O[C@H](C)C[C@H](N(C)C)[C@H]2O)[C@](C)(O)C[C@@H](C)C(=O)[C@H](C)[C@@H](O)[C@]1(C)O` [ERYTHROMYCIN], the MIC50 was 64 µg/mL (≈ 87.2 µM) in assay [1], > 64 µg/mL in assay [2] and 0.0078 µg/mL (≈ 0.0106 µM) in assay [3]. The MIC90 in assay [1] is > 64 µg/mL; in assay [2], > 64 µg/mL; in assay [3], 0.0156 µg/mL (≈ 0.0213 µM). Also, in assay [2], the MIC was ≥ 64 µg/mL.

For `CC[C@H]1OC(=O)[C@H](C)[C@@H](O[C@H]2C[C@@](C)(OC)[C@@H](O)[C@H](C)O2)[C@H](C)[C@@H](O[C@@H]2O[C@H](C)C[C@H](N(C)C)[C@H]2O)[C@](C)(OC)C[C@@H](C)C(=O)[C@H](C)[C@@H](O)[C@]1(C)O` [CLARITHROMYCIN], the MIC50 was 64 µg/mL (≈ 85.6 µM) in assay [1], 64 µg/mL (≈ 85.6 µM) in assay [2] and 0.0039 µg/mL (≈ 0.00521 µM) in assay [3]. Moreover, the figures for the MIC90 in assay [1], in assay [2] and in assay [3] were > 64 µg/mL, 64 µg/mL (≈ 85.6 µM) and 0.0078 µg/mL (≈ 0.0104 µM), respectively.

For the compound `CCCC(=O)O[C@H]1[C@H](C)O[C@@H](O[C@H]2[C@H](N(C)C)[C@@H](O)[C@H](O[C@H]3[C@@H](CC=O)C[C@@H](C)[C@@H](O)/C=C/C=C/C[C@@H](C)OC(=O)C[C@@H](O)[C@@H]3OC)O[C@@H]2C)C[C@@]1(C)OC(=O)CC` [ROKITAMYCIN], the MIC50 in assay [1] is 0.125 µg/mL (≈ 0.151 µM); in assay [2] it was 16 µg/mL (≈ 19.3 µM); in assay [3] it was 0.0156 µg/mL (≈ 0.0188 µM). Also, the MIC90 amounted to 0.25 µg/mL (≈ 0.302 µM) in assay [1], 16 µg/mL (≈ 19.3 µM) in assay [2] and 0.0156 µg/mL (≈ 0.0188 µM) in assay [3].

With `CN(C)c1ccc(O)c2c1C[C@H]1C[C@H]3[C@H](N(C)C)C(O)=C(C(N)=O)C(=O)[C@@]3(O)C(O)=C1C2=O` [MINOCYCLINE], the MIC50 in assay [1], in assay [2] and in assay [3] was 0.5 µg/mL (≈ 1.09 µM) in each case. In addition, the MIC90 in assay [1], in assay [2] and in assay [3] was 1 µg/mL (≈ 2.19 µM) throughout.

(Values after ChEMBL document CHEMBL1151455, “Increased macrolide resistance of Mycoplasma pneumoniae in pediatric patients with community-acquired pneumonia” (2008).)
